Assay: Toxicity liver stage against HepG2, at 10uM
Type: cell-based
Design: test concentration 10 uM, cell line HepG2-A16-CD81EGFP
Settings: human, HepG2-A16-CD81EGFP cells; read-out: INHIBITION
How it was run: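 Uninfected HepG2-A16-CD81EGFP cells, 3 × 10^3 per well, 1536-well, plated on prespotted compound at 10 μM final, parasite-free screening media added to match infected plates; puromycin 10 μM positive, DMSO 0.5% negative; run in parallel with 48 h PbLuc assay at 37 °C, 5% CO2; viability by CellTiter-Glo luminescence, normalized to controls.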

Compared with O=C(c1ccco1)N1CCC2(CC1)CCN(c1ncccn1)CC2, O=C(c1ccco1)N1CC[C@H]2C[C@@H](c3nccs3)O[C@@H]2C1 is lower in cytotoxicity at 10 µM: 4.59% for the first, 0.428% for the second.

First: O=C(c1cccnc1)N1C[C@@H]2OCC(=O)N(Cc3cccnc3)[C@@H]2C1
Second: O=C(c1cccnc1)N1CCC[C@]2(C[C@H](Oc3ncccc3F)CO2)C1
The cytotoxicity at 10 µM of the first is higher: 2.08% for the first, 0.37% for the second.

Going from CC(=O)N1CCC(N2CCN3C(=O)N(Cc4ccccn4)C[C@H]3C2)CC1 to CCN1C(=O)[C@H]2CN(Cc3cccnc3)C[C@H]2C12CCN(C(C)=O)CC2, the cytotoxicity at 10 µM falls from 2.26% to -1.8%.

Going from CC(C)N[C@@H]1CO[C@H](CNC(=O)c2cccs2)[C@H]1O to CC(C)c1sc(Br)nc1C(=O)NCc1ccco1, the cytotoxicity at 10 µM rises from -3.65% to -2.89%.

Going from O=C(O)C[C@@H]1CCN(C(=O)C2CCCC2)C[C@@H]1CCN1CCCCC1 to O=C(Nc1ccc(CCN2CCOCC2)cc1)C1CCCC1, the cytotoxicity at 10 µM falls from -6.51% to -16%.

First: Cc1[nH]c2nc(CNc3ccccc3Cl)nn2c(=O)c1C
Second: CCc1c(C)n(CCOC)c2nc3ccccc3n2c1=O
The cytotoxicity at 10 µM of the first is lower: -1.29% for the first, -0.277% for the second.

Going from COc1c[nH]c(C(=O)Nc2nc(C)cs2)cc1=O to COC(=O)CCn1ccc(=O)c2ccc(OC)cc21, the cytotoxicity at 10 µM rises from -44.4% to 17.1%.

First: Cc1nn(-c2ccc(C(=O)O)cc2)c2c1C(c1ccsc1)SCC(=O)N2 (stereo unspecified)
Second: Cc1nn(CC(=O)N2CCN(c3ccc(F)cc3)CC2)c(C)c1Cl
The cytotoxicity at 10 µM of the first is lower: 0.153% for the first, 6.87% for the second.

Going from O=C(Nc1cc(N2CCOCC2)ncn1)c1cnccn1 to FC(F)(F)c1cc(C2CCN(c3cnccn3)CC2)n2ccnc2n1, the cytotoxicity at 10 µM rises from -3.45% to -1.53%.

Going from CC(=O)N1C[C@@H]2C(=O)N(C)C3(CCN(C(=O)C(C)C)CC3)[C@@H]2C1 to COc1cccc(-c2cnc3n2CCC32CCN(C(C)=O)CC2)c1, the cytotoxicity at 10 µM falls from 0.434% to -2.05%.

Going from COc1ccc(C[C@H]2CN(C(=O)c3ccn(C)n3)CC[C@H]2OC)cc1 to COc1ccc(CCC(=O)N2CCCC(n3cncn3)C2)cc1 (stereo unspecified), the cytotoxicity at 10 µM falls from 5.12% to -21%.

First: O=C(C1CCOC1)N1CCC2(CCCNC2)CC1 (stereo unspecified)
Second: CN(C)C(=O)CN1CCOCC2(CCN(CC3CCOC3)CC2)C1 (stereo unspecified)
The cytotoxicity at 10 µM of the first is lower: -1.74% for the first, 7.54% for the second.

Compared with O=C(c1ccsc1)N1CCC2(CCN2Cc2ccc(F)cc2)C1 (stereo unspecified), COC1CCN(C(=O)Cc2csc(-c3ccc(F)cc3)n2)CC1 is higher in cytotoxicity at 10 µM: -144% for the first, -6.16% for the second.

Compared with O=C1CC2(CCN(c3nncs3)C2)CN1c1ccc2c(c1)OCCO2 (stereo unspecified), N#CCCN(C(=O)CCc1cscn1)c1ccc2c(c1)OCCO2 is lower in cytotoxicity at 10 µM: 6.66% for the first, -2.12% for the second.

First: CCc1c(C(=O)O)nnn1-c1cc(C)ccc1C
Second: Cc1ccc(OCCN(C)C(=O)CCCC(N)=O)c(C)c1
The cytotoxicity at 10 µM of the first is lower: -23.7% for the first, 1.47% for the second.

First: O=C(NCCCN1CCOCC1)c1cc(-c2ccc3c(c2)CCO3)n[nH]1
Second: CC(CN1CCOCC1)NC(=O)NCc1ccoc1 (stereo unspecified)
The cytotoxicity at 10 µM of the first is higher: -3.73% for the first, -5.52% for the second.

First: COCCNC(=O)Cn1nc(C(C)C)c2cnn(C(C)(C)C)c2c1=O
Second: CC(C)N(CC(N)=O)Cc1csc(C(C)(C)C)n1
The cytotoxicity at 10 µM of the first is lower: -21.9% for the first, -5.13% for the second.

Compared with CC(C)CCn1[nH]c(CNc2ccccc2)nc1=O, Cc1noc(C(C)C)c1C(=O)NCC(c1ccccc1)N(C)C (stereo unspecified) is lower in cytotoxicity at 10 µM: 1.62% for the first, -7.72% for the second.

First: Cc1cc(C(=O)NCc2cnn(C)c2C)nc(N2CCCCCC2)n1
Second: CCOC(=O)NCCNC(=O)c1cc2ccccc2nc1N1CCCC1
The cytotoxicity at 10 µM of the first is higher: 2.01% for the first, -7.74% for the second.

Going from CC(C)N1CCCC1c1cc(C(F)(F)F)[nH]n1 (stereo unspecified) to CNc1cc(C2CCCN2C(=O)c2ccc(=O)[nH]n2)ccn1 (stereo unspecified), the cytotoxicity at 10 µM falls from 0.171% to -5.04%.

Going from COc1cc2cc3c(nc2cc1OC)OCCN(CC1CC1)C3 to COc1ccc(CN2CC[C@@H](N)[C@@H](OC)C2)cc1Cn1cncn1, the cytotoxicity at 10 µM falls from 5.37% to -3.7%.

Going from Cc1ncc2c(n1)CN(Cc1ncc(C(C)(C)C)o1)CC2 to COc1c(C)cnc(CN2CCn3c(C)nnc3C2)c1C, the cytotoxicity at 10 µM falls from 0.96% to -4.97%.

First: Cc1cc(C)c(S(N)(=O)=O)cc1C(=O)NCCN1CCC(C)CC1
Second: CNS(=O)(=O)CC(=O)N1CCC(c2ccc(F)c(F)c2)CC1
The cytotoxicity at 10 µM of the first is lower: -0.77% for the first, 0.696% for the second.

First: O=C(NCc1ccon1)c1c(F)cc(Br)cc1F
Second: CCOc1ncccc1CNC(=O)c1cc(C)on1
The cytotoxicity at 10 µM of the first is higher: 12.3% for the first, -19% for the second.

Going from Cc1cc2ccccc2n1CC(=O)NC(C)C(=O)N1CCOCC1 (stereo unspecified) to Cc1cccc(C(C)CNC(=O)N2CCOCC3(CCOCC3)C2)c1 (stereo unspecified), the cytotoxicity at 10 µM rises from 3.57% to 8.84%.

Going from Cn1cnc2c1CCN(CC(=O)NC1CCCCNC1=O)C2 (stereo unspecified) to CCCn1nc2c(cc1=O)CN(CCN1CCCC1=O)CC2, the cytotoxicity at 10 µM falls from -5.97% to -11.6%.

Compared with CCS(=O)(=O)NCCNC(C)(C)c1nc(C)cs1, Cc1csc(CN(C)CCCOc2cccc(C#N)c2)n1 is lower in cytotoxicity at 10 µM: -0.396% for the first, -7.03% for the second.

Compared with O=C(COCc1ccccc1)NCc1ccc(O)c(F)c1, CN(C)c1cc(CNC(=O)c2ccccc2Cl)ccn1 is lower in cytotoxicity at 10 µM: 1.05% for the first, -8.28% for the second.

Going from Cc1cc(CN(C)C(=O)CC(C)C)no1 to Cc1cc(NC(=O)CNC2CCc3nc(C(C)C)nn3C2)no1 (stereo unspecified), the cytotoxicity at 10 µM falls from -3.57% to -3.87%.

Compared with O=C(NCCc1nccs1)N1CCC(n2cccc2)CC1, N#CC1CCN(C(=O)NCCc2ccc(Cl)s2)CC1 is lower in cytotoxicity at 10 µM: 5.87% for the first, -16.1% for the second.

Compared with CC(C)(C)C(Cn1ccnc1)NC(=O)NCc1ccco1 (stereo unspecified), CC(Cn1ccnc1)NCc1cc(Br)c2c(c1)OCO2 (stereo unspecified) is higher in cytotoxicity at 10 µM: -1.85% for the first, 12.9% for the second.

Going from COC(=O)c1ccccc1S(=O)(=O)NC(=O)c1cccc2c1OCCO2 to Cc1ccc(C2CSCCN2C(=O)c2ccc(C(N)=O)cc2)o1 (stereo unspecified), the cytotoxicity at 10 µM rises from -12.5% to -2.12%.

Compared with COCCN(Cc1cnn(C)c1)Cc1ccc(C)o1, Cc1nnc(CN(C)CCCOc2cccc(Cl)c2)o1 is higher in cytotoxicity at 10 µM: -0.0972% for the first, 2.51% for the second.

First: CC(C)n1nc2c(cc1=O)CN(CCOc1ccc(C#N)cc1)CC2
Second: Cc1cnc(C)c(N2CCN(Cc3ccc(-c4cc[nH]n4)o3)CC2)n1
The cytotoxicity at 10 µM of the first is higher: 14.9% for the first, -5.01% for the second.

Going from CC(C)CNC(=O)c1[nH]nc(C2CC2)c1Br to CC(O)CN1CCC(CNCc2c[nH]nc2C(C)(C)C)CC1 (stereo unspecified), the cytotoxicity at 10 µM falls from 2.71% to -8.55%.

First: CC(C)(C)C(O)CN1CCN(CC(=O)NC2CCOCC2)CC1 (stereo unspecified)
Second: CNC(=O)CN1CCN(C(=O)c2ccn(C)c(=O)c2)CC1
The cytotoxicity at 10 µM of the first is higher: -8.06% for the first, -16% for the second.

Compared with CC(C)(C)c1nc(CNC(=O)N2CCc3ccccc3C2CO)no1 (stereo unspecified), CC(C)c1nc(C2CCCN(C(=O)Cn3ccccc3=O)C2)no1 (stereo unspecified) is lower in cytotoxicity at 10 µM: 6.56% for the first, -16.3% for the second.

First: CCc1nnsc1C(=O)NC1CCN(c2ccccn2)CC1
Second: Cc1cc(C)n(CC(=O)N2CCC(Nc3cccnn3)CC2)n1
The cytotoxicity at 10 µM of the first is lower: -2.49% for the first, -0.397% for the second.

Compared with O=C(c1cccnc1-n1cncn1)N1CCN(CC2CC2)CC1, CC(O)CN1CCN(C(=O)c2ccn(-c3ccc(F)cc3)n2)CC1 (stereo unspecified) is higher in cytotoxicity at 10 µM: -10.9% for the first, -6.11% for the second.

Compared with O=C(c1ccncc1F)N1CCc2ncnc(-c3ccncc3)c2CC1, O=C(c1ccncc1)N1CCCC2(CCN(c3cccnc3)C2=O)C1 (stereo unspecified) is lower in cytotoxicity at 10 µM: 2.75% for the first, -131% for the second.

Compared with CC(C)c1nc(CN(C)C(=O)C2CC(=O)N(Cc3ccncc3)C2)cs1 (stereo unspecified), Cc1cc(C)n(CC2CCCCN2CCc2ccncc2)n1 (stereo unspecified) is lower in cytotoxicity at 10 µM: -3.75% for the first, -7.07% for the second.

First: CC(=O)N[C@@H]1CN(C(=O)c2cc3sccc3[nH]2)C[C@H]1c1ccc(C)o1
Second: Cc1ccc(C(=O)N2C[C@@H]3CCCO[C@@H]3[C@H](N(C)Cc3ccco3)C2)o1
The cytotoxicity at 10 µM of the first is higher: 8.98% for the first, 5.51% for the second.

Going from CCc1ccc(CN2CCN(c3ccc(Cl)nn3)CC2)nc1 to Cc1ccc(N2Cc3cnn(Cc4ccc(F)cc4)c3C2)nn1, the cytotoxicity at 10 µM rises from -2.98% to 0.209%.

First: C[C@@H]1CN(C(=O)C2CCS(=O)(=O)CC2)C[C@]1(C)O
Second: Cc1ccc(CN2CCC3(CCC(C(=O)N(C)C)O3)CC2)o1 (stereo unspecified)
The cytotoxicity at 10 µM of the first is lower: -4.11% for the first, -2.63% for the second.

Compared with COc1ccccc1-c1ncc(CN2C[C@@H](N(C)C)[C@H](C(C)C)C2)s1, COc1cccc(CNCc2c(C(C)C)nn(C)c2N(C)C)c1OC is higher in cytotoxicity at 10 µM: -12.3% for the first, 1.87% for the second.

Compared with CN(Cc1nncn1C)c1nccc(C2CCCC2)n1, c1cnnc(N2CCC(c3nnc(Cn4ccnc4)n3C3CC3)CC2)c1 is higher in cytotoxicity at 10 µM: -1.14% for the first, 6.71% for the second.

Compared with Cc1cccc(C(C(=O)N2CC(c3cccnc3)C2)N(C)C)c1 (stereo unspecified), Cc1ccoc1C(=O)N1CC[C@H]2[C@@H]1CCC(=O)N2c1cccnc1 is lower in cytotoxicity at 10 µM: -4.8% for the first, -70.4% for the second.

Compared with Cc1cnn(-c2cncc(C(N)=O)c2)c1, CCN(CC)C(=O)C1CCCN1C(=O)c1cccc(-n2cnnn2)c1 (stereo unspecified) is lower in cytotoxicity at 10 µM: 3.04% for the first, -14.9% for the second.

Going from CC(=O)NCc1cc2n(n1)CCN(Cc1cccc(CCN)c1)C2 to COCCc1noc(CN2CCN(CC(O)c3ccccc3)CC2)n1 (stereo unspecified), the cytotoxicity at 10 µM rises from -19.5% to 2.67%.

Going from Cc1ncoc1C(=O)N1CCOC(CCCC(C)C)C1 (stereo unspecified) to COC(=O)NCC(=O)N1CCC(c2nc3cc(F)ccc3[nH]2)CC1, the cytotoxicity at 10 µM falls from 8.29% to 3.67%.

First: COc1cc(C2(C(=O)N3CCCC(n4cncn4)C3)CC2)ccc1C (stereo unspecified)
Second: Cc1ccc(-c2nc(CN3CCCC(Cn4cncn4)C3)cs2)o1 (stereo unspecified)
The cytotoxicity at 10 µM of the first is higher: -6.16% for the first, -22.2% for the second.

Compared with CCn1cnnc1CNC(=O)c1cc(Cl)c(I)cc1OC, Cc1nn(C)c(N(C)C)c1CNCc1nnc2n1CCCCC2 is higher in cytotoxicity at 10 µM: -14.4% for the first, -5.68% for the second.

First: c1ccc(-c2nc(CN3CCCC(Cn4cncn4)C3)cs2)cc1 (stereo unspecified)
Second: c1ccc(Cn2cc3c(n2)C(CNCC2CCOCC2)OCC3)nc1 (stereo unspecified)
The cytotoxicity at 10 µM of the first is higher: -9.53% for the first, -149% for the second.

Compared with Cn1cccc1C(=O)N1CCc2c(CNS(C)(=O)=O)cncc2C1, CN1C[C@H]2CC[C@@H](CC1=O)N2C(=O)c1cc2ccccc2[nH]c1=O is lower in cytotoxicity at 10 µM: 4.68% for the first, -7.66% for the second.

Going from Fc1cccnc1O[C@@H]1CN(Cc2ccco2)[C@@H]2CCCO[C@@H]21 to O=C1C[C@@H]2CC[C@H](CN1)N2c1cc(-c2ccccc2F)nc2ccnn12, the cytotoxicity at 10 µM rises from 5.08% to 20.4%.

O=C(NC1COC2(CCN(CC3CCC3)CC2)C1)c1ccccn1 (stereo unspecified) showed a cytotoxicity at 10 µM of -1.95%.

From ChEMBL document CHEMBL4513216, “Probing the Open Global Health Chemical Diversity Library for Multistage-Active Starting Points for Next-Generation Antimalarials” (ACS Infect Dis, 2020)
